Screens as filed in PubChem.
Hits are enriched below; roughly 3.1% of the tested compounds scored in any of these assays.
KCNK3 block: human KCNK3 channel inhibition, primary screen | O14649 | CHO-KCNK3 thallium flux, FluxOR fluorescence; active compounds read low | B-score at 10 µM | actives 0.84% (n = 340,000) | AID 602410;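 active = B-score under library mean minus 4 SD, starting fluorescence ratio at most library mean plus 5 SD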;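 also: more negative B-score means stronger inhibition of thallium flux through KCNK3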
hERG rescue: shields human hERG channel from block by proarrhythmic agents. Q12809. CHO-hERG, FluxOR thallium flux, dofetilide IC70 present. activation (rescue from dofetilide block), less the hit threshold, % at 10 µM. actives 0.51% (n = 310,000). AID 1511;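 active = activation above the mean of controls blocked by dofetilide plus 5 SD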;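 also: thallium influx through hERG after potassium depolarization seen as dye fluorescence rise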
KCNQ1 inh: inhibitors of human KCNQ1 potassium channel; B-score at 10 µM; actives 1.3% (n = 310,000); CHO-K1 KCNQ1, FluxOR thallium flux fluorescence; active compounds read high; P51787;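 active = compounds whose thallium flux B-score, printed positive for inhibition, exceeds three library SD while starting fluorescence stays within three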;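 also: channel opened by potassium depolarization with thallium stimulus after 20 min compound exposure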
KCNK9 block: blocks the human KCNK9 two-pore domain potassium channel. Q9NPC2. HEK293 KCNK9, FluxOR thallium flux fluorescence; active compounds read low. B-score at 10 µM. actives 1.2% (n = 310,000). AID 488922;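 active = ratio B-score over 3 SD below the library mean, with starting fluorescence within 5 SD of its mean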;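 also: negative B-score means less thallium flux so channel inhibition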
KCNQ1 pot: human KCNQ1 channel potentiation or activation. AID 2648. P51787. B-score at 10 µM. CHO-K1 KCNQ1, thallium flux FluxOR fluorescence; active compounds read high. actives 0.35% (n = 310,000);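 active = fluorescence ratio B-score, a plate-corrected score, at least three library SD, with initial intensity B-score within 5 SD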
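assay system = KCNQ1-transfected CHO-K1 cells | medium = assay buffer with matched DMSO | probe or stimulus = depolarizing K+/Tl+ stimulus, K2SO4 and Tl2SO4 each 12.5 mM in 5x stock | dosing = single dose | incubation = dye 90 min, compound 20 min, room temperature | detection = kinetic FluxOR fluorescence, 10 s baseline plus 110 s post-stimulus | evaluation = ratio B score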
KCNK9 block conf: human KCNK9 inhibitor confirmation; shares compounds with KCNK9 block; HEK293 KCNK9 cells, FluxOR thallium flux fluorescence; inhibition, % at 10 µM; actives 43% (n = 4,900);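 active = thallium signal inhibited by more than 5 SD of the compound-free buffer control wells, on both duplicate plates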
Kir21 sel: mouse Kir2.1 off-target activity of KCNK9 modulators; shares compounds with KCNK9 block; Kir2.1 cells, FluxOR thallium flux fluorescence; inhibition, % at 10 µM; actives 4% (n = 4,900);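 active = thallium signal drop more than 5 SD beyond the mean of the no-compound control wells, seen in both duplicate plates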;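 also: signal is fluorescence rise after thallium addition divided by baseline fluorescence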
Target sequence (P35561 whole entry, looked up): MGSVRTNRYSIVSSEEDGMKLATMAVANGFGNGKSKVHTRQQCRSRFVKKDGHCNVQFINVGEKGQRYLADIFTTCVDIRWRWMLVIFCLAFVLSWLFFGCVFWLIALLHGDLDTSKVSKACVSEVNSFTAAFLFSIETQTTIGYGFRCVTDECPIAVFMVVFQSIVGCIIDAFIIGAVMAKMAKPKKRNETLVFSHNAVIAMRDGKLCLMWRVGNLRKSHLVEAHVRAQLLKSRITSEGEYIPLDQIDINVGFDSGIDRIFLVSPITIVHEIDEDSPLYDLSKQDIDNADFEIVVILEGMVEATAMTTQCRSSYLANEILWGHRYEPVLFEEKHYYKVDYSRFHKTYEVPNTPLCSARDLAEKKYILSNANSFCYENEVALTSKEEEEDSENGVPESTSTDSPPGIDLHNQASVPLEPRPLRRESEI
KCNK9 uninduced: non-induced cell nonspecific activity of KCNK9 modulators; shares compounds with KCNK9 block; non-induced KCNK9-HEK293, FluxOR thallium flux; inhibition, % at 10 µM; actives 40% (n = 4,900); AID 492997;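 active = thallium signal drop beyond 5 SD of the untreated control mean, on both duplicate plates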
KCNK3 inh conf: confirmation of human KCNK3 two-pore domain potassium channel inhibitors; ratio percent of control, % at 10 µM; AID 651638; shares compounds with KCNK3 block; CHO-KCNK3 thallium flux, FluxOR fluorescence; 0% buffer, 100% carvedilol maximal block; actives 99% (n = 2,400);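 active = ratio percent of control, averaged over triplicates, above buffer control mean plus 5 SD, cut at about 64% in these data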;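 also: ratio is the fluorescence rise from min to max over baseline after thallium stimulus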
KCNK3 noninduced: KCNK3 inhibitor counter-screen hit in non-induced cells; thallium flux ratio (lower = more inhibition) at 10 µM; actives 40% (n = 2,400); non-induced KCNK3 parental cells, FluxOR thallium flux; active compounds read low; shares compounds with KCNK3 block;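 active = thallium flux ratio, averaged over three wells, more than 5 SD below the buffer control mean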;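 also: host cells are CHO cells without KCNK3 induction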
Of the large screens only hits and unclear results are named; the others gave an inactive call (follow-up assays come after a bar, where shown).

Cc1cc(C)cc(OCC(=O)Nc2cccc(-c3nnc(-c4ccco4)o3)c2)c1	KCNK3 block -12, KCNK9 block -10 | KCNK9 block conf 44% | Kir21 sel inactive | KCNK9 uninduced 60% | KCNK3 inh conf 115 | KCNK3 noninduced inactive
COc1cc(CNc2ccc3[nH]c(=O)[nH]c3c2)cc(Br)c1OCc1ccccc1F	none
Cc1ccc(C(c2ccc(C)c(C)c2)C(O)C2OC(=O)C(O)C2O)cc1C (stereo not drawn)	none (no result: hERG rescue, KCNQ1 inh, KCNK9 block, KCNQ1 pot)
CCN(C(=S)NCc1ccccc1)c1cccc2ccccc12	KCNK3 block -13, KCNK9 block -18 | KCNK9 block conf 64% | Kir21 sel inactive | KCNK9 uninduced 46% | KCNK3 inh conf 101 | KCNK3 noninduced inactive
COc1ccccc1C(=O)NCCC(=O)N1CCCCC1	none
CCN(CC)S(=O)(=O)c1ccc(N2CCOCC2)c(NC(=O)CC23CC4CC(CC(Br)(C4)C2)C3)c1	none | KCNK9 block conf inactive | Kir21 sel inactive | KCNK9 uninduced inactive
COc1ccc(/C=N/NC(=O)c2cccc(NC(=O)c3ccccc3Cl)c2)c(OC)c1	KCNK3 block -10, KCNK9 block -12 | KCNK9 block conf 49% | Kir21 sel inactive | KCNK9 uninduced inactive | KCNK3 inh conf 106 | KCNK3 noninduced inactive
c1ccc(N2CCN(c3ncnc4sc5c(c34)CCC5)CC2)cc1	KCNK9 block -15 | KCNK9 block conf 46% | Kir21 sel inactive | KCNK9 uninduced 44% | KCNK3 inh conf 119 | KCNK3 noninduced 0.15
CCN1CC2=C(OC(N)=C(C#N)C2c2cccs2)/C(=C\c2cccs2)C1 (stereo not drawn)	KCNK9 block -8.7 | KCNK9 block conf 28% | Kir21 sel inactive | KCNK9 uninduced 26% | KCNK3 inh conf 130 | KCNK3 noninduced 0.12
Cc1cccc2sc(NNC(=O)c3cc(=O)c4ccccc4o3)nc12	none | KCNK9 block conf inactive | Kir21 sel inactive | KCNK9 uninduced inactive
COc1ccccc1C/C(N)=N/OC(=O)COc1ccc2ccccc2c1	none | KCNK9 block conf inactive | Kir21 sel inactive | KCNK9 uninduced inactive
CCN1CCN(CCCNC(=O)CN2C(=O)c3cccnc3Oc3ccc(Cl)cc32)CC1	none
CCc1cc2c(N3CCN(c4ccccc4)CC3)ncnc2s1	KCNK3 block -13 | KCNK9 block conf inactive | Kir21 sel inactive | KCNK9 uninduced 23% | KCNK3 inh conf 135 | KCNK3 noninduced 0.15
Cc1ccc(-c2csc(NC(=O)CN3CCOCC3)n2)cc1	none
O=C(O)c1cccc(Nc2ccnc(Nc3cccc(C(=O)O)c3)n2)c1	none
O=C(Cc1cccs1)Nc1cccc(-c2nnc(-c3ccco3)o2)c1	KCNK3 block -10, KCNK9 block -9.3 | KCNK9 block conf inactive | Kir21 sel inactive | KCNK9 uninduced 26% | KCNK3 inh conf 115 | KCNK3 noninduced inactive
O=C(/C=C/Nc1ccccc1Oc1ccccc1)c1ccco1	KCNK3 block -13, KCNK9 block -17 | KCNK9 block conf 47% | Kir21 sel inactive | KCNK9 uninduced 37% | KCNK3 inh conf 122 | KCNK3 noninduced inactive
Cc1ccccc1C1CCCN(Cc2nc(C3CC3)no2)C1 (stereo not drawn)	none | KCNK9 block conf inactive | Kir21 sel inactive | KCNK9 uninduced inactive
COc1ccc(/C=N/NC(=O)c2ccccc2OCc2ccccc2)c(OC)c1	KCNK3 block -12, KCNQ1 inh 11, KCNK9 block -21 | KCNK9 block conf 72% | Kir21 sel inactive | KCNK9 uninduced inactive | KCNK3 inh conf 126 | KCNK3 noninduced 0.14
CC(C)(C)NC(=O)c1cccc(NC(=O)Cc2cccs2)c1	none
